Each structure is given as a SMILES string. Records with an inconclusive call do not appear. The source made the active and inactive calls.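 How the source made its calls: active means compounds whose fitted caspase activation AC50 is no more than tenfold above the top tested dose; inconclusive means flat fit with 30 to 70% activity, or a failed fit; inactive means the rest.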 A value given as a limit tells only on which side of the number the result lay.

This assay concerns MEF Bax/Bak KO A1-BIM, caspase-Glo luminescence, 3 h. In words: caspase signal in Bax-Bak null A1-BIM cells – cell-based, Bax-Bak knockout MEF, A1-2A-BIM, luminescence, counter-screen for A1 inhibitor project, dose response (AID 449754).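 Further: counterscreen where caspase activation signals off-target toxicity not A1 inhibition.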 The method in brief: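 Material: A1-2A-BIM MEFs lacking Bax and Bak / Buffer or medium: RPMI-1640, 10% FBS / Compound: 100 nL pinned compound per well / Timing: 3 h compound at 37 °C, 1 h detection at RT / Technique: CaspaseGlo luminescence, reagent diluted 1:1 in 50 mM HEPES / Read-out basis: caspase activity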
As usually defined, the AC50 is the midpoint of the concentration-response curve, whichever way the signal moves. In the case of `CC(C)N=c1scc(-c2ccco2)n1/N=C/c1ccc(O)c(O)c1`, the AC50 was > 35 µM (inactive).

As to `COc1ccc2c(c1)[nH]c1c(=O)n(/N=C/C3C(C)C=C(C)CC3C)c(=O)[nH]c12` (stereo unspecified), the AC50 is > 35 µM (inactive).

Consider `O=C(Nc1ccc2oc(-c3ccccc3)nc2c1)c1ccccc1F`, for which the AC50 is > 35 µM (inactive).

As for `Cc1ccc(C#N)c(SCC(=O)Nc2nccs2)n1`, the AC50 was > 35 µM (inactive).

Take `CCOC(=O)C1=C(c2ccccc2)O/C(=C(/C#N)C(F)(F)F)S1`: the AC50 is > 35 µM (inactive). Take `CCOC(=O)/C=c1\s/c(=C\c2ccc(C(=O)OC)cc2)c(=O)n1CC(=O)Nc1ccccc1`: the AC50 is > 35 µM (inactive).

In the case of `Cc1c(CCOC(=O)c2ccc(N3CCOCC3)c([N+](=O)[O-])c2)sc[n+]1CC#N`, the AC50 is > 35 µM (inactive). For the compound `COc1ccc(-c2ccc3c(c2)S(=O)(=O)c2cccc(C(=O)NC[C@@H]4CCCO4)c2C3=O)cc1OC`, the AC50 is > 35 µM (inactive). With `Cc1cccc(CS(=O)(=O)c2ncc(Cl)c(C(=O)Nc3nnc(C(C)C)s3)n2)c1`, the AC50 was > 35 µM (inactive). In the case of `COC(=O)[C@@]1(C)CC[C@]2(C)CC[C@@]3(C)C(=CC(=O)C4[C@@]5(C)CC[C@H](O)C(C)(C)[C@@H]5CC[C@]43C)[C@H]2C1` (stereo partly specified) it was > 35 µM (inactive). For `CSC[C@@H]1NC(=S)N(c2ccc(C)cc2)C1=O`, the AC50 is > 35 µM (inactive). As to `CCOc1cccc(C(=O)Nc2cccc(-c3nnc(-c4ccc(C)cc4)o3)c2)c1`, the AC50 is 35.7 µM. For the compound `CCc1cc2c(=O)c(-c3cnn(-c4ccccc4)c3)c(C)oc2cc1OCC(=O)Nc1cccc(C)c1`, the AC50 was > 35 µM (inactive). Take `Cc1ccc(N(Cc2cc(=O)[nH]c3ccccc23)C(=O)CCl)cc1`: the AC50 was > 35 µM (inactive). For the compound `CC(=O)Nc1sc(N/N=C\c2cccc(Cl)c2)nc1-c1cccs1`, the AC50 is > 35 µM (inactive). As to `C=CC(=O)Nc1ccc(CN2C(=O)N(c3c(Cl)c(OC)cc(OC)c3Cl)Cc3cnc(NCCCCN(CC)CC)nc32)cc1`, the AC50 was > 35 µM (inactive). On to `CC1CCc2c(sc3nc(C(C)(C)C)nc(N4CCN(C(=O)CCl)CC4)c23)C1` (stereo unspecified), for which the AC50 is 12.3 µM. Regarding `CC(=O)OC(C)(C)/C=C/C(=O)[C@](C)(O)C1[C@H](O)C[C@@]2(C)C3CC=C4C(C[C@H](O)C(=O)C4(C)C)[C@]3(C)C(=O)C[C@]12C` (stereo partly specified), the AC50 was > 35 µM (inactive). As for `CCc1ccc(Oc2coc3cc(OCC(=O)Nc4cc(C)ccc4C)ccc3c2=O)cc1`, the AC50 is > 35 µM (inactive). For the compound `COc1ccc(OC)c2sc(N(CCCN(C)C)C(=O)c3ccc(S(=O)(=O)N4CCc5ccccc5C4)cc3)nc12`, the AC50 was > 35 µM (inactive).

Take `COc1cc(CN2CCN(c3cc(C)ccc3C)CC2)ccc1O`: the AC50 is > 35 µM (inactive). Turning to `O=C(NC[C@H]1CCCO1)c1cccc2c1C(=O)c1ccc(-c3ccc(F)cc3OCc3ccccc3)cc1S2(=O)=O`, the AC50 was > 35 µM (inactive).

As to `Cc1ccc(NC(=O)c2ccc(N/N=C/c3cccc(O)c3)c([N+](=O)[O-])c2)cc1`, the AC50 was 27.3 µM. Under `Cc1ccc(NC(=O)c2cc(N3C(=O)C=CC3=O)ccc2N2CCOCC2)cc1Cl` stands > 35 µM (inactive); under `O=C1C2C3C=CC(CO)(O3)C2C(=O)N1c1ccc(-c2ccccc2)cc1` (stereo unspecified), > 35 µM (inactive). Consider `O=C(Nc1ccc2oc(-c3ccccc3F)nc2c1)c1ccccc1F`, for which the AC50 was > 35 µM (inactive). Regarding `Cn1cc([N+](=O)[O-])c(C(=O)Nc2cc(Oc3ccccc3)cc([N+](=O)[O-])c2)n1`, the AC50 was > 35 µM (inactive). `CCS(=O)(=O)c1ncc(Cl)c(C(=O)Nc2ccc(S(=O)(=O)N3CCC(C)CC3)cc2)n1`: the AC50 is > 35 µM (inactive). `COc1ccc(OC)c(NC(=O)c2cc3c(Cl)nc4ccccc4c3s2)c1`: the AC50 was > 35 µM (inactive).

As to `CCCCN1C(=O)/C(=C2/Sc3ccccc3N2C)S/C1=N\c1ncn[nH]1`, the AC50 was > 35 µM (inactive). With `COc1cc(/C=C(/C#N)c2nc3ccccc3[nH]2)ccc1OCC(=O)Nc1ccccc1C(C)C`, the AC50 was > 35 µM (inactive). As to `Cc1ccc(-c2nc(NC(=O)c3nn(C)cc3[N+](=O)[O-])sc2C)cc1`, the AC50 is 6.29 µM.

Regarding `CC(=O)Nc1ccc(NC(=O)C(=O)NCC(c2ccco2)N2CCc3ccccc32)cc1` (stereo unspecified), the AC50 is 35.8 µM. As to `CCOc1ccc(OCC(=O)N(CCC2=CCCCC2)c2c(N)n(Cc3ccccc3)c(=O)[nH]c2=O)cc1`, the AC50 is 18.8 µM.

In the case of `O=c1c(Cl)c(Cl)cnn1Cc1ccccc1Cl`, the AC50 is > 35 µM (inactive). In the case of `CC1=NNC(=O)/C1=C\c1cn(-c2ccccc2)nc1-c1ccccc1` it was 11 µM; in that of `CN(C)CCN(C(=O)/C=C/c1cccs1)c1nc2c(F)cc(F)cc2s1`, > 35 µM (inactive). Regarding `Nc1nc(F)nc2c1ncn2[C@@H]1O[C@H](CO)[C@@H](O)[C@H]1O`, the AC50 was > 35 µM (inactive). On to `COCc1cc(C)nc(SCC(=O)Nc2nc(C)cs2)c1C#N`, for which the AC50 was > 35 µM (inactive). Consider `COc1cc(NC(=O)c2ccc(Cl)cc2Cl)ccc1-c1cc2ccccc2oc1=O`, for which the AC50 is > 35 µM (inactive). Turning to `Clc1ccccc1CN(Cc1ccccc1)c1ncnc2nc[nH]c12`, the AC50 is > 35 µM (inactive). For `CC(=O)OC(C)(C)/C=C/C(=O)C(C)(O)C1[C@H](O)C[C@@]2(C)C3CC=C4C(CC[C@@H](O)C4(C)C)[C@]3(CO)C(=O)C[C@]12C` (stereo partly specified), the AC50 is > 35 µM (inactive).

Take `COc1cc(NC(=O)c2cccc(C)c2)ccc1NC(=O)c1cc2ccccc2o1`: the AC50 was > 35 µM (inactive).

With `COc1cc(NC(=O)c2cccs2)ccc1NC(=O)c1cc2ccccc2o1`, the AC50 is > 35 µM (inactive). Take `Cc1cccc(C)c1NC(=O)C(Cl)C(=O)c1ccccc1` (stereo unspecified): the AC50 was > 35 µM (inactive).

For the compound `Cc1ccc(Sc2c([N+](=O)[O-])c(=O)n(C)c3ccccc23)cc1`, the AC50 is > 35 µM (inactive). As for `Cc1occc1-c1nnc(SCC(=O)NCCc2ccccc2)n1Cc1ccccc1`, the AC50 was > 35 µM (inactive). For the compound `N#Cc1c(C(F)(F)F)cc(-c2ccccc2)nc1SCC(=O)Nc1sc2c(c1C#N)CCC2`, the AC50 is > 35 µM (inactive).

As for `CN(C)CCCN(C(=O)c1cc2cc([N+](=O)[O-])ccc2s1)c1nc2cc3c(cc2s1)OCCO3`, the AC50 is > 35 µM (inactive). For the compound `O=S1(=O)CCOC[C@H](CC2CCCCC2)N1Cc1cccc(Cl)c1`, the AC50 was > 35 µM (inactive).

Turning to `C=C1/C=C(\C)[C@](C)(O)C[C@H](O)CC(=O)[C@H](O)[C@@H](O)[C@H](C)C[C@H](C)OC(=O)/C(C)=C/CC/C=C/[C@@H]2O[C@H]2C[C@H](C)C1`, the AC50 was > 35 µM (inactive). Take `CC(C)(C)[C@H](N)C(=O)N[C@H]1CCC2C3CC=C4C[C@@H](O)CC[C@]4(C)C3CC[C@@]21C` (stereo partly specified): the AC50 is > 35 µM (inactive). As to `COc1ccc(OC)c(NC(=O)c2cc(-c3cc(C)ccc3O)n[nH]2)c1`, the AC50 is > 35 µM (inactive). Turning to `CCCCNC(=S)N/N=C/c1ccc(OCC(=O)Nc2c(C)cc(C)cc2C)c(OC)c1`, the AC50 was > 35 µM (inactive). With `Cc1ccc(CS(=O)(=O)c2ncc(Cl)c(C(=O)Nc3nnc(C(C)C)s3)n2)cc1`, the AC50 is > 35 µM (inactive). Turning to `Cc1cc(NC(=O)CSc2nc3cc(Cl)ccc3c(=O)n2Cc2ccco2)no1`, the AC50 is > 35 µM (inactive). Take `CCCc1ccc(OCc2ccc(C(=O)N/N=C/c3cccc([N+](=O)[O-])c3)o2)c(OC)c1`: the AC50 was 26.3 µM. In the case of `COc1ccc(NC(=O)CSc2nc3ccc(Nc4nc(N5CCOCC5)nc(N5CCOCC5)n4)cc3s2)cc1`, the AC50 was > 35 µM (inactive).

On to `Cc1ccc(NC(=S)NC(NC(=O)Cc2cccc3ccccc23)C(Cl)(Cl)Cl)cc1` (stereo unspecified), for which the AC50 was 22.9 µM.

As for `c1ccc(-c2sc3ccccc3c2-c2ccc(OCCN3CCCC3)cc2)cc1`, the AC50 was 33 µM. In the case of `CC1CCN(Cc2c(C(=O)N/N=C/c3ccc(C(C)(C)C)cc3)nnn2-c2nonc2N)CC1` it was > 35 µM (inactive); in that of `Cc1ccc(S(=O)(=O)c2nnn3c2nc(Nc2cccc(C)c2)c2ccccc23)cc1`, > 35 µM (inactive). As to `CCc1nn(-c2cc(Oc3cccc4ccccc34)nc(-c3ccccc3)n2)c(N)c1C#N`, the AC50 is > 35 µM (inactive). Consider `CCOC(=O)c1sc(NC(=O)CSc2nc(C)cc(C)c2C#N)c(C#N)c1C`, for which the AC50 is > 35 µM (inactive).

As to `Cc1ccc2nc(N(CCCN(C)C)C(=O)c3ccc(S(=O)(=O)N4CCc5ccccc5C4)cc3)sc2c1`, the AC50 was > 35 µM (inactive).

As for `O=C(Nc1ccc([N+](=O)[O-])cc1)c1nc[nH]c1C(=O)NC1CCCCC1`, the AC50 is > 35 µM (inactive).

As to `Cc1ccc2c(c1)c(C1=c3ccccc3=NC1=O)c(O)n2C`, the AC50 is > 35 µM (inactive).

In the case of `CC(=O)Nc1ccc(NC(=O)C(C)OC(=O)/C=C/c2cn(-c3ccccc3)nc2-c2cccnc2)cc1` (stereo unspecified), the AC50 is 18.4 µM. Regarding `COc1cc2cnc(-c3ccccc3)c(-c3cccc(C(F)(F)F)c3)c2cc1OC`, the AC50 was > 35 µM (inactive).

`Cc1cccc(NC(=O)/C(C#N)=C/c2cn(CC(=O)NCc3ccco3)c3ccccc23)c1`: the AC50 was > 35 µM (inactive). With `Cc1ccc2c(c1)C(=O)C(=O)N2Cc1ccc(Br)cc1`, the AC50 was > 35 µM (inactive). In the case of `COC(=O)CSc1nc(N)c2c3c(sc2n1)C(c1ccccc1)SC(c1ccccc1)C3` (stereo unspecified), the AC50 is > 35 µM (inactive). In the case of `Oc1[nH]c2ccc(Br)cc2c1N=NC(=S)Nc1ccc(F)cc1`, the AC50 is > 35 µM (inactive). Turning to `COC(=O)Cc1csc(/N=C/c2c(O)n(-c3cccc(C(F)(F)F)c3)c(=O)c3ccccc23)n1`, the AC50 is 28 µM.

For `COc1cccc(C(=O)C(C#N)=C(SC)SC)c1`, the AC50 was > 35 µM (inactive). As for `O=C(Nc1ccc(O)c2c(=O)cc(-c3cccc(Cl)c3)oc12)c1cccc(Cl)c1`, the AC50 was > 35 µM (inactive).

The values are drawn from PubChem BioAssay AID449754 (Broad Institute, 2010).
